# Assay results published in PubChem BioAssay.
# Activity calls are given as the source filed them.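 Rule for the calls: active = GFP response above 150% of the DMSO control; inconclusive = fewer than 70 events counted in any yeast strain; inactive = the rest.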
# Test: yeast TOR pathway reporter LAP4-GFP change – cell-based, cherry picks, flow cytometry, mother/daughter gates, confirmation (AID 2271);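 note: ratio of sample to DMSO plate mean so 100% equals DMSO level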
# Conditions: S. cerevisiae LAP4-GFP strain, 3 h, at 10 µM, stronger effect = higher value, 100 means same as DMSO control
# How it was run: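 Material: Alexa 633-stained baker's yeast GFP-fusion strain; Compound dosing: single test-compound dose, 10 µM final; Incubation: 30 °C, 3 h compound incubation, rotating; Detection: HT flow cytometry, GFP fluorescence channel; Control set: positive rapamycin (400 ng/mL), negative DMSO.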
row,SMILES,GFP response relative to DMSO
1,COc1cccc2cc(C(=O)N3CCN(C/C=C/c4ccccc4)CC3)c(=O)oc12,97% (inactive)
2,O=S(=O)(/N=C(\Sc1ccc(Cl)cc1)c1ccccc1)c1ccccc1,182% (active)
3,Cc1ccc(/C=c2\sc3nc(-c4cccs4)nn3c2=O)o1,128% (inactive)
4,N=c1n(CCN2CCCCC2)c2ccccc2n1CC(=O)c1ccc(Cl)c(Cl)c1,101% (inactive)
5,COc1ccc(/C=C/C(=O)NC(=S)NNC(=O)c2cnccn2)cc1,166% (active)
6,CCCCNc1c(-c2ccc(SC(C)CC)cc2)nc2ccccn12 (stereo not given),120% (inactive)
7,CCOC(=O)Cc1csc(NC(=O)CSc2nnc(-c3ccc(C)cc3)o2)n1,103% (inactive)
8,COc1ccc(C2=NN(S(C)(=O)=O)C(c3ccc4nccnc4c3)C2)cc1 (stereo not given),99.8% (inactive)
9,Oc1c(Br)cc(Br)cc1C=Nc1ccc2c(c1)OCO2,190% (active)
10,CCOc1ccc(Nc2nc(N(C)c3ccccc3)nc(N)c2[N+](=O)[O-])cc1,96.5% (inactive)
11,CC[n+]1cc(C)ccc1/C=C/c1ccc(N(C)C)cc1,134% (inactive)
12,COc1ccc(/C=C/C(=O)c2ccc(OC)cc2O)cc1,98.8% (inactive)
13,COc1ccc(-c2sc(C(=O)c3ccc(Cl)cc3Cl)cc2CC(=O)O)cc1,130% (inactive)
14,Cn1c(=O)[nH]c(=O)c2c1nc(N1CCCCC1)n2CCOc1ccccc1,98.7% (inactive)
15,COCc1nnc(NC(=O)c2ccc(S(=O)(=O)N3CCCCCC3)cc2)o1,105% (inactive)
16,CC(C)c1ccc(C2C3CSCC=C3C(C#N)=C(N)C2(C#N)C#N)cc1 (stereo not given),111% (inactive)
17,CC(C)(C)C(=O)C(Cl)C(=O)Nc1ccccc1 (stereo not given),300% (active)
18,CCOC(=O)CSC1=NC(=O)/C(=C\c2ccc(Cl)cc2)S1,197% (active)
19,Cc1ccc(/C=C/C(=O)N2CC(C)CC(C)C2)o1 (stereo not given),111% (inactive)
20,CCOc1c(Br)ccc2c1sc1nc[nH]c(=O)c12,105% (inactive)

row,SMILES,GFP response relative to DMSO
1,Cc1cc(NC(=O)c2cc3ccccc3o2)ccc1NC(=O)c1ccccc1,95.4% (inactive)
2,COc1ccc(C(=O)Nc2cccc(C)c2)cc1,109% (inactive)
3,O=C1c2ccccc2C(=O)c2c([N+](=O)[O-])ccc(O)c21,122% (inactive)
4,Nc1ccccc1NC(=O)c1ccccc1,98.9% (inactive)
5,Cc1ccccc1N1C(=O)c2cccc3c(N(C)CCO)ccc(c23)C1=O,100% (inactive)
6,O=C(/C=C/c1ccccc1)Nc1ncn[nH]1,135% (inactive)
7,CCCCCCCCC/C(=N\O)c1ccccn1,214% (active)
8,COc1cccc2c1Oc1ncccc1N(C(=O)CCC(=O)NCc1ccc(C)cc1)C2,95.7% (inactive)
9,C/C(=N\NC(=O)c1ccc(Br)cc1)c1ccccc1,97.9% (inactive)
10,NS(=O)(=O)c1ccc(S(=O)(=O)c2ccccc2)nc1,97.9% (inactive)
11,Cc1nn(Cc2ccc([N+](=O)[O-])cc2)c(=O)n1-c1cccc(Cl)c1,96.7% (inactive)
12,O=C(c1ccccc1Br)N1CCN(c2ccccc2)CC1,93.8% (inactive)
13,Cc1c(NC(=O)Nc2ccc3c(c2)OCO3)c(=O)n(-c2ccccc2)n1C,96.5% (inactive)
14,COc1ccc(C(=O)/C=C/c2ccccc2C(F)(F)F)cc1,99.2% (inactive)
15,CCc1noc(C)c1C(=O)Nc1nc(-c2cc(C)ccc2C)c(C)s1,95% (inactive)
16,CC(C)(C)n1nc(-c2ccc(Cl)cc2)c2c(N)ncnc21,191% (active)
17,O=c1oc2cc(Oc3c([N+](=O)[O-])cc(C(F)(F)F)cc3[N+](=O)[O-])ccc2c2c1CCCC2,246% (active)
18,Cc1occc1-c1nnc(-c2cc([N+](=O)[O-])cc([N+](=O)[O-])c2)o1,142% (inactive)
19,CCOc1ccc(Nc2ccc(C(=O)O)cc2[N+](=O)[O-])cc1,101% (inactive)
20,Cc1nnc(NC(=O)c2csc3c2CCC(C)C3)s1 (stereo not given),117% (inactive)

# Same assay, conditions: S. cerevisiae LAP4-GFP strain, 3 h, measured here: daughter cell gate response, at 10 µM, stronger effect = higher value, 100 means same as DMSO control
row,SMILES,GFP response relative to DMSO [%]
1,COc1cccc2cc(C(=O)N3CCN(C/C=C/c4ccccc4)CC3)c(=O)oc12,95.9
2,O=S(=O)(/N=C(\Sc1ccc(Cl)cc1)c1ccccc1)c1ccccc1,145
3,Cc1ccc(/C=c2\sc3nc(-c4cccs4)nn3c2=O)o1,117
4,N=c1n(CCN2CCCCC2)c2ccccc2n1CC(=O)c1ccc(Cl)c(Cl)c1,100
5,COc1ccc(/C=C/C(=O)NC(=S)NNC(=O)c2cnccn2)cc1,120
6,CCCCNc1c(-c2ccc(SC(C)CC)cc2)nc2ccccn12 (stereo not given),114
7,CCOC(=O)Cc1csc(NC(=O)CSc2nnc(-c3ccc(C)cc3)o2)n1,101
8,COc1ccc(C2=NN(S(C)(=O)=O)C(c3ccc4nccnc4c3)C2)cc1 (stereo not given),103
9,Oc1c(Br)cc(Br)cc1C=Nc1ccc2c(c1)OCO2,114
10,CCOc1ccc(Nc2nc(N(C)c3ccccc3)nc(N)c2[N+](=O)[O-])cc1,95
11,CC[n+]1cc(C)ccc1/C=C/c1ccc(N(C)C)cc1,138
12,COc1ccc(/C=C/C(=O)c2ccc(OC)cc2O)cc1,99.3
13,COc1ccc(-c2sc(C(=O)c3ccc(Cl)cc3Cl)cc2CC(=O)O)cc1,127
14,Cn1c(=O)[nH]c(=O)c2c1nc(N1CCCCC1)n2CCOc1ccccc1,100
15,COCc1nnc(NC(=O)c2ccc(S(=O)(=O)N3CCCCCC3)cc2)o1,97.5
16,CC(C)c1ccc(C2C3CSCC=C3C(C#N)=C(N)C2(C#N)C#N)cc1 (stereo not given),108
17,CC(C)(C)C(=O)C(Cl)C(=O)Nc1ccccc1 (stereo not given),186
18,CCOC(=O)CSC1=NC(=O)/C(=C\c2ccc(Cl)cc2)S1,150
19,Cc1ccc(/C=C/C(=O)N2CC(C)CC(C)C2)o1 (stereo not given),107
20,CCOc1c(Br)ccc2c1sc1nc[nH]c(=O)c12,99

row,SMILES,GFP response relative to DMSO [%]
1,Cc1cc(NC(=O)c2cc3ccccc3o2)ccc1NC(=O)c1ccccc1,94.4
2,COc1ccc(C(=O)Nc2cccc(C)c2)cc1,108
3,O=C1c2ccccc2C(=O)c2c([N+](=O)[O-])ccc(O)c21,114
4,Nc1ccccc1NC(=O)c1ccccc1,96
5,Cc1ccccc1N1C(=O)c2cccc3c(N(C)CCO)ccc(c23)C1=O,99.3
6,O=C(/C=C/c1ccccc1)Nc1ncn[nH]1,125
7,CCCCCCCCC/C(=N\O)c1ccccn1,170
8,COc1cccc2c1Oc1ncccc1N(C(=O)CCC(=O)NCc1ccc(C)cc1)C2,94.2
9,C/C(=N\NC(=O)c1ccc(Br)cc1)c1ccccc1,99.2
10,NS(=O)(=O)c1ccc(S(=O)(=O)c2ccccc2)nc1,97.6
11,Cc1nn(Cc2ccc([N+](=O)[O-])cc2)c(=O)n1-c1cccc(Cl)c1,97.6
12,O=C(c1ccccc1Br)N1CCN(c2ccccc2)CC1,92.5
13,Cc1c(NC(=O)Nc2ccc3c(c2)OCO3)c(=O)n(-c2ccccc2)n1C,96.5
14,COc1ccc(C(=O)/C=C/c2ccccc2C(F)(F)F)cc1,99.2
15,CCc1noc(C)c1C(=O)Nc1nc(-c2cc(C)ccc2C)c(C)s1,95.6
16,CC(C)(C)n1nc(-c2ccc(Cl)cc2)c2c(N)ncnc21,172
17,O=c1oc2cc(Oc3c([N+](=O)[O-])cc(C(F)(F)F)cc3[N+](=O)[O-])ccc2c2c1CCCC2,153
18,Cc1occc1-c1nnc(-c2cc([N+](=O)[O-])cc([N+](=O)[O-])c2)o1,126
19,CCOc1ccc(Nc2ccc(C(=O)O)cc2[N+](=O)[O-])cc1,99.1
20,Cc1nnc(NC(=O)c2csc3c2CCC(C)C3)s1 (stereo not given),110
